Assay outcomes deposited in PubChem by several laboratories.
This is a sample that favours compounds with a hit; in the whole collection about 1.6% have one here.
GASC-1 inh = human JMJD2C demethylase inhibition; AID 2099; inhibition, % at 2.35 µM; GST-JMJD2C(1-420) H3K9me3 demethylation, DELFIA europium; 0.069% of 330,000 active;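 active = more than half of a compound's replicate wells show inhibition beyond 50%, single wells judged on their own value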;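 note: signal counts dimethyl H3K9 product captured on neutravidin plate; 0% = median of DMSO wells and 100% = 0.3 times that DMSO median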
Apaf1 inhib = inhibitors of human Apaf-1 apoptosome; AID 489030; 0.71% of 330,000 active; inhibition, % at 20 µM; reconstituted apoptosome caspase-3 activity, DEVD-Rh110 fluorescence; active = inhibition of at least 40% at 20 µM;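 note: plate controls were DMSO wells for no effect and DEVD-CHO caspase inhibitor wells for full effect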
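Assay system – apoptosome proteins · Medium – Hepes buffer, pH 7.5 · Also added – cytochrome c with DEVD-Rh110 · Timing – 30 min compound preincubation, 50 min activation, room temperature · Detection – Rh110 fluorescence, excitation 480 nm, emission 540 nm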
GSTO1 counter = blocks human GSTO1 in RBBP9 counter-screen | inhibition, % at 5.96 µM | 1.1% of 300,000 active | P78417 | recombinant GSTO1, activity-based probe fluorescence polarization;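 active = inhibition above the campaign mean inhibition plus 3 SD, cut at about 35% in these data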;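 note: 0% = GSTO1-1 with DMSO and 100% = wells lacking GSTO1-1 enzyme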
TDP2 absorb = TDP2 (human) inhibition, absorbance primary screen; O95551; recombinant TDP2, T5PNP hydrolysis, p-nitrophenol absorbance 415 nm; inhibition, % at 12.8 µM; 0.34% of 370,000 active;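 active = inhibition above the mean of all tested compounds plus 3 SD, set per campaign, cut at about 25% in these data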;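 note: 0% = DMSO with enzyme and 100% = buffer with substrate but no TDP2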
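System – recombinant human TDP2 · Amount – 120 nM TDP2 per well · Buffer or medium – Mg2+-containing Tris-HCl buffer, pH 7.5 · Reagent – T5PNP substrate, 5 mM · Dosing – 12.8 µM single point, 1% DMSO · Incubation – 2 h at 37 °C · Measured by – epi absorbance · Read-out basis – percent inhibition · Benchmarks – high control without enzyme, low control DMSO plus TDP2 · Repeats – singlicate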
PAD4 FP inh = inhibitors of human PAD4; Q9UM07; recombinant PAD4, RCA probe fluorescence polarization; inhibition, % at 6.36 µM; 0.41% of 330,000 active;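 active = percent inhibition above a cutoff equal to the mean of all tested compounds plus 3 SD, cut at about 15% in these data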;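 note: 0% = PAD4 with RCA probe and DMSO and 100% = probe without PAD4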
Target sequence (Q9UM07 whole entry, looked up): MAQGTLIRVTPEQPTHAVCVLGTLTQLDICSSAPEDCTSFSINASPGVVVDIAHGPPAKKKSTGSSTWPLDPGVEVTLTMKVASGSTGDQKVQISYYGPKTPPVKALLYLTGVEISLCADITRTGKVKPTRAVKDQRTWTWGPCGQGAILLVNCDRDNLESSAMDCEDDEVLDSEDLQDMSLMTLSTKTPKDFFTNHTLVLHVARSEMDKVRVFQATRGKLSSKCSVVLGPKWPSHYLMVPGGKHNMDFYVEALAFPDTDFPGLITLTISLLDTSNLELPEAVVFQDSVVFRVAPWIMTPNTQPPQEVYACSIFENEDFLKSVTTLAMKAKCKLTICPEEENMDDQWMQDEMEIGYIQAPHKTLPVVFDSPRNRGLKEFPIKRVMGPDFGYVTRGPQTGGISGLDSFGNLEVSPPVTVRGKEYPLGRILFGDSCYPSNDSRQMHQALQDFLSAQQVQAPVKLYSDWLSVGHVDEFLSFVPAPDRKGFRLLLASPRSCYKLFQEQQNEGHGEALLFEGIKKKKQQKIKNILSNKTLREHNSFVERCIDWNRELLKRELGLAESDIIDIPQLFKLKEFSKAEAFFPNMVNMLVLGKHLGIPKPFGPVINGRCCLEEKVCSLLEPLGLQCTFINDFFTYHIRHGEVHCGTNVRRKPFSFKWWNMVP
UBC9 SUMO inh = blocks human SUMOylation mediated by UBC9; P63279; HTRF SUMOylation assay, SAE1/SAE2 + UBC9, in vitro; inhibition, % at 35 µM; 0.36% of 290,000 active; AID 2006; in the data active = inhibition above about 50%, passing the limit was not always enough
Active calls of the source: *; i = inactive; ? = inconclusive; . = no result given.

SMILES	GASC-1 inh	Apaf1 inhib	GSTO1 counter	TDP2 absorb	PAD4 FP inh	UBC9 SUMO inh
CC1(C)CC2(CC(c3ccccc3F)c3ccc(O)c(O)c3O2)NC(=S)N1 (stereo not drawn)	7	5	44*	-4	-2	7
Cc1ccc(C)c(S(=O)(=O)Nc2cc(SCC(=O)O)c(O)c3ccccc23)c1	48	.	87*	.	33*	80
COC(=O)C1CN(Cc2cn(CCOC(C)=O)nn2)CCS(=O)(=O)N1Cc1ccccc1 (stereo not drawn)	.	.	.	6	.	.
OC(c1ccccc1)(c1ccccc1)C1CCN(CCCNc2ccccc2Br)CC1	.	.	.	-18	.	.
CC1CCC2(CC1)CCC2NCc1ccc(Br)cc1 (stereo not drawn)	.	.	.	-7	.	.
COC(=O)c1cc(O)c(O)c(O)c1	7	6	47*	-3	5	-4
COc1cc2c(cc1OC)CN(C(=O)CSc1n[nH]c(N)n1)CC2	54*	3	6	0	3	5
CC1CN(c2nc3ccccc3nc2SCC(=O)N2CCN(S(=O)(=O)c3ccccc3)CC2)CC(C)O1 (stereo not drawn)	.	.	.	-5	.	.
O=C(C1CCCN(S(=O)(=O)c2ccc([N+](=O)[O-])cc2)C1)N1CCN(Cc2ccccc2)CC1 (stereo not drawn)	.	.	.	-14	.	.
CCCCN1CCN(C(=O)C2CCCN(C(=O)c3ccc4c(c3)NC(=O)CS4)C2)CC1 (stereo not drawn)	.	.	.	-3	.	.
CCSc1nnc(NC(=O)CSc2nc(CC)nc3c2c(=O)n(C)c(=O)n3C)s1	3	16	36*	8	0	-37
O=C(Nc1ccc(Cl)c(Cl)c1)Nn1cnnc1	16	9	.	6	.	67*
O=C(Cn1nnc(-c2ccccc2F)n1)Nc1ccc(F)cc1F	.	.	.	-5	.	.
O=C(CSc1nnc(-c2cnccn2)n1Cc1ccco1)c1ccc2ccccc2c1	-4	34	38*	-2	-4	22
CC1=NN(c2ccccc2)C(=O)/C1=C\C=C1/N(C)c2ccccc2C1(C)C	5	26	72*	14	-9	4
O=c1c([N+](=O)[O-])c(Cl)c2ccccc2n1Cc1ccccc1	.	.	.	1	.	.
CN1CCCc2cc3c(C(F)(F)F)cc(=O)oc3nc21	47	3	-3	-2	4	62*
O=C(CSc1nc2ccccc2[nH]1)NN=Cc1c(F)cccc1Cl	.	.	.	-6	.	.
C=CCn1c(COc2ccc(OC)cc2)nnc1SC(C)C(=O)NC1CC1 (stereo not drawn)	1	-9	.	5	-5	.
O=C(CCc1ccc(S(=O)(=O)NCc2ccccc2)cc1)NCc1ccc2c(c1)OCO2	52*	-3	8	-4	-1	10
COCCN=C1S/C(=C\c2cc(C)n(-c3ccc(F)cc3F)c2C)C(=O)N1C	.	.	.	1	.	.
CC(=O)Nc1ccc(S(=O)(=O)Oc2cccc(/C=C3\SC(N)=NC3=O)c2)cc1	36	3	-46	9	-8	50*
CCN1CCc2c(C#N)c(N3CCCCC3)nc(NCc3ccccc3)c2C1	15	39	0	-15	-4	18
c1ccc(Cn2ccc3ccc(-c4ccc5ccn(Cc6cccc(Oc7ccccc7)c6)c5c4)cc32)cc1	.	.	.	7	.	.
N=C1S/C(=C\c2cccc3ccccc23)C(=O)N1c1ccc(F)cc1	13	8	-3	4	0	63*
SMILES	GASC-1 inh	Apaf1 inhib	GSTO1 counter	TDP2 absorb	PAD4 FP inh	UBC9 SUMO inh
CCN(CC)c1ccc2c(C)c(Cl)c(=O)oc2c1	-5	15	5	-5	-2	15
O=C(CCl)N(C/C=C/c1ccccc1)c1ccc2c(c1)OCCO2	0	16	93*	11	-1	8
CCOCC(=O)Nc1nc(C)cc(C)n1	6	-1	0	2	-4	69*
C[C@@H]1O[C@@H](OC2C(O)C(OCCc3ccc(O)c(O)c3)OC(CO)C2OC(=O)/C=C/c2ccc(O)c(O)c2)[C@H](O)[C@H](O)[C@H]1O (stereo partly drawn)	?	-3	54*	.	0	.
O=C1Cc2cccc(=O)c(O)c2C(=O)O1	.	.	.	8	.	.
CCc1ccc(N2C(=O)CC(NNc3nc4ccccc4s3)C2=O)cc1 (stereo not drawn)	5	30	38*	2	-12	-11
CCN(C[C@H]1N[C@@](Cc2ccccc2)(C(=O)OC)[C@H]2C(=O)N(Cc3ccccc3)C(=O)[C@@H]12)S(=O)(=O)c1ccccc1	61*	13	.	6	-6	.
O=C(O)c1cc(-c2ccc(/C=C3\NC(=O)N(c4ccccc4)C3=O)o2)ccc1Cl	8	4	21	3	-1	20
CC(C)CNc1cccc2c1S(=O)(=O)N(Cc1cn(Cc3ccc(F)cc3)nn1)Cc1ccccc1O2	.	.	.	-5	.	.
O=C(O)c1[nH]c2ccccc2c1C(c1cc(Cl)cc([N+](=O)[O-])c1O)c1c(C(=O)O)[nH]c2ccccc12	10	12	74*	23	2	20
C[C@@H]1/C=C/CC(=O)N[C@H](c2ccc3ccccc3c2)[C@H](C)/C=C/CC(=O)N[C@@H]1c1ccc2ccccc2c1	.	.	.	7	.	.
COc1ccc(-c2ccc(C#N)c(SCC(=O)Nc3sc4c(c3C#N)CCC4)n2)cc1OC	4	15	3	-2	-6	52*
Cc1ccc(C)c(NC(=O)Cn2nnc(-c3ccncc3)n2)c1	.	.	.	2	.	.
C#CCNC(=O)C[C@H]1C[C@@]2(C(=O)OC)C(=C[C@H](C(C)(C)C)O[C@@H]2C)N(Cc2cccc3ccccc23)C1=O	.	.	.	4	.	.
Cc1cc(/C=N/n2c(COc3ccccc3)nc3ccccc3c2=O)c(O)c([N+](=O)[O-])c1	-8	21	1	-17	1	93*
COc1ccc(/C=C/C(Cc2cccc(C(C)=O)c2)c2ccc(C)cc2)cc1 (stereo not drawn)	.	.	.	-7	.	.
Cc1cc2c(C)cc(=O)[nH]c2cc1NC(=O)CCl	-2	-18	71*	-4	-2	2
O=c1c(-c2c(O)cc(O)c3c(=O)cc(-c4ccc(O)cc4)oc23)c(-c2ccc(O)cc2)oc2cc(O)cc(O)c12	.	-19	-25	0	-3	52*
O=C(COC(=O)c1ccco1)NNC(=O)c1ccc(Cl)cc1	81*	-4	.	3	-5	.
O=C1C[C@H](c2ccc3ccccc3c2)N=C2N1/C(=C\c1ccccc1)[C@@H](c1ccccc1C(F)(F)F)N2Cc1ccc2c(c1)OCO2	.	.	.	9	.	.
CCn1cc(C(=O)NC(C)C)c(=O)c2cc(F)c(N3CCN(C(=O)c4ccco4)CC3)cc21	44	1	3	11	-2	15
COc1cc(C2Nc3cccc4cccc(c34)N2)ccc1OC(C)=O	3	20	53*	.	-5	64*
Cc1c2ccccc2nc2ccccc12	7	18	4	3	-13	.
CCN(CC)C(=O)[C@H]1CC(CC(=O)NCc2cccc(C(F)(F)F)c2)C(=O)N2CCc3c([nH]c4ccccc34)[C@]12C (stereo partly drawn)	43	26	.	3	4	.
